The campaign covered roughly 210,000 compounds. About 220 (0.1%) were called active. The sample as a whole holds a higher share of actives than the screen did. Values without a mark were called inactive.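 The calls were made as follows: active = signal enhancement of 30% or more; inactive = the rest.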

In this assay the target is E3 ubiquitin-protein ligase Mdm2 (Homo sapiens) (UniProt Q00987). Description: increase of MDM2 autoubiquitination reporter luminescence – cell-based, 1536-well, MDM2 E3 ligase inhibitor project, primary screen (AID 1230).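 Also: luminescence tracks abundance of the self-degrading MDM2-luciferase fusion protein.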 The settings on record: cell-based MDM2 ubiquitination luciferase reporter, 2 h; at 5 µM; active compounds read high; 0 = plate control, 100 = twice control, blank-subtracted. In short, it runs like this: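 System: stable MDM2–luciferase fusion reporter cells / Input: 2000 cells seeded into each well / Schedule: 4 h settle plus 2 h compound, 37 °C / Compound: single-point 5 µM / Buffer or medium: cells held in DMEM / Benchmarks: control and blank well means / Evaluation: percent signal gain over controls, blank-subtracted / Measured by: luciferase luminescence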
E3 ubiquitin-protein ligase Mdm2 (Homo sapiens), sequence (Q00987 whole entry, looked up, the tested form may be a part): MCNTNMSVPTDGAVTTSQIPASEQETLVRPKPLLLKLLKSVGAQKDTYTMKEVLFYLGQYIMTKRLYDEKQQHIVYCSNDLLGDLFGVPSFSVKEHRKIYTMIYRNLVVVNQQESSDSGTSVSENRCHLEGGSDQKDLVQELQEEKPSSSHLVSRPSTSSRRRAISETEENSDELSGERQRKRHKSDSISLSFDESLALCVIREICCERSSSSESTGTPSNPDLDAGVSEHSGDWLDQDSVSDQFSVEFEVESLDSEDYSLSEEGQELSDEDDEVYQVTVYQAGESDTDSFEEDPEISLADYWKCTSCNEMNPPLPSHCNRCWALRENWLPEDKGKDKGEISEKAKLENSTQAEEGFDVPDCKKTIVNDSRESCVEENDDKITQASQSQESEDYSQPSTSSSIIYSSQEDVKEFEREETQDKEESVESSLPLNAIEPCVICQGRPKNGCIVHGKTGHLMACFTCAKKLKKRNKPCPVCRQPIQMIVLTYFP
Background: A reporter such as luciferase makes a cellular process visible.
Turning to `O=S(=O)([N-]c1nc2ccccc2nc1-[n+]1ccc(Cc2ccccc2)cc1)c1ccc(Br)s1`, the signal enhancement was -17.8%.

Turning to `C/C(=N\NC(=O)c1nc(C)cc(C)n1)c1ccccc1`, the signal enhancement was -2.38%.

As for `CC(=O)c1ccc(S(=O)(=O)N2CCN(C(=O)/C=C/c3ccc4ccccc4n3)CC2)cc1`, the signal enhancement is -8.84%.

Regarding `Cn1ccc(=NC=C(C#N)C#N)c2ccccc21`, the signal enhancement is 30.3% (active).

For `O=C(CCS(=O)(=O)Cc1ccccc1F)NCCCN1CCCCC1`, the signal enhancement is 35.1% (active).

As for `NC1=NC[C@@H](Cc2ccc(O)cc2)N1CC1CCCCC1`, the signal enhancement was 7.84%.

With `CCCCNC(=O)OCCSCCS(=O)(=O)c1ccc(Cl)cc1`, the signal enhancement was -11.5%.

For `O=C(Oc1ccccc1C(=S)N1CCCCC1)c1cc([N+](=O)[O-])cc([N+](=O)[O-])c1`, the signal enhancement is -1.87%.

Take `CC(=O)N(OCc1ccc(OC(C)C)c(Cl)c1)C(C)=O`: the signal enhancement was -12.5%.

On to `CCCN(CCC)C(=S)Nc1cc(C(=O)OC)ccc1C(=O)OC`, for which the signal enhancement is 39.1% (active).

Take `FC(F)(F)c1nc(-c2ccccc2)ncc1-c1nnnn1-c1ccccc1`: the signal enhancement was -9.19%.

Consider `COc1ccc(Cc2cc(-c3ccc(F)cc3)n[nH]c2=O)cc1`, for which the signal enhancement was -10.5%.

On to `C/C(=N/Nc1nc(-c2ccccc2)c(CC(=O)O)s1)c1ccccc1`, for which the signal enhancement was -20.1%.

As for `O=C(C[n+]1cc(-c2ccc(Cl)c(Cl)c2)n2c1CCC2)c1cccs1`, the signal enhancement was -2.63%.

Consider `CS(=O)(=O)c1ccc(Cl)c(NC(=O)Nc2ccccc2)c1`, for which the signal enhancement is -9.46%.

Turning to `O=C1NNC(c2ccccc2)=N/C1=C\c1ccc(Cl)cc1`, the signal enhancement was -9.72%.

With `O=C(NN1C(=O)C2C(C1=O)C1C=CC2C12CC2)c1ccccc1Cl` (centres undefined), the signal enhancement is -6.98%.

Consider `CCCC(=O)Nc1nnc(-c2ccccc2)o1`, for which the signal enhancement was -6.24%.

Take `CCN(CC)CCn1cnc2c1c(=O)n(CCOC(=O)c1cc(OC)c(OC)c(OC)c1)c(=O)n2C`: the signal enhancement is 2.01%.

Regarding `CCOC(=O)c1cc(C)nc(S(C)(=O)=O)c1C#N`, the signal enhancement is -11%.

As to `CC(=O)NNC(=O)c1csc(Cc2c(Cl)sc3ccc(Cl)cc23)n1`, the signal enhancement was -2.59%.

Consider `COC(=O)c1scc(S(=O)(=O)C(C)(C)C)c1-n1cccc1`, for which the signal enhancement was -17%.

In the case of `Cn1nc(C(C)(C)C)c(NC(=O)c2sccc2Cl)c1C(C)(C)C`, the signal enhancement was -2.73%.

Take `O=C1NC[C@@H](Cc2ccc(O)cc2)N(CCc2cccc(F)c2)C1=O`: the signal enhancement is 10.9%.

As to `COc1ccc(/C=C/C(=O)Nc2cccnc2)cc1OC`, the signal enhancement was -3.38%.

With `Cc1cc(NC(=O)OC(C)C)ccc1-c1ccc(NC(=O)OC(C)C)cc1C`, the signal enhancement was 0.08%.

Consider `CCN(CC)CCn1c(N)c(S(=O)(=O)c2ccccc2)c2nc3ccccc3nc21`, for which the signal enhancement is -7.92%.

With `CCOC(=O)/C=C/CN(C(=O)OC(C)(C)C)S(=O)(=O)N1CC=CC1`, the signal enhancement is 1.19%.

Consider `CN(Cc1nc(-c2cnccn2)no1)Cc1n[nH]c2c1CCCCC2`, for which the signal enhancement was -8.5%.

On to `COc1ccc(NC(=O)CSc2ncnc3[nH]ncc23)cc1`, for which the signal enhancement was -3.15%.

As to `CCOC(=O)CNC(=O)CSc1nnnn1-c1cc(C)ccc1C`, the signal enhancement was 16.5%.

Take `Cn1nccc1NC(=O)Nc1ccc(OC(F)(F)F)cc1`: the signal enhancement is -5.96%.

Turning to `COc1ccccc1C1CCN(c2ccc([N+](=O)[O-])cn2)CC1`, the signal enhancement was -10.5%.

Take `Cc1cccc(-[n+]2c(-c3cccc(Br)c3)[nH]c3nc4ccccc4nc32)c1`: the signal enhancement was -76.7%.

`NS(=O)(=O)c1ccc(NC(=O)COC(=O)c2cc3ccccc3oc2=O)cc1`: the signal enhancement is -3.08%.

On to `COc1ccc(COCC(O)CN2CCC(C(N)=O)CC2)cc1` (centres undefined), for which the signal enhancement is -1.62%.

For `Cc1onc(-c2ccc(Cl)cc2)c1-c1ccnn1S(=O)(=O)c1ccc(Cl)cc1`, the signal enhancement is -0.58%.

`O=C(CCCOc1ccccc1)Nc1cccc(C(=O)O)c1`: the signal enhancement was -14.6%.

Turning to `O=c1[nH]c2cccnc2n1-c1ccc([N+](=O)[O-])cc1`, the signal enhancement is -12%.

With `Cc1cc(Nc2ccc(N3CCOCC3)cc2)c2cccc(C)c2n1`, the signal enhancement is 5.92%.

In the case of `CCCc1nc2c(c(=O)c3ccccc3n2C)c(=O)n1-c1cc(C)cc(C)c1`, the signal enhancement is -9.46%.

With `CC(C)(C)c1cc(P(=O)(c2ccccc2)c2ccccc2)ccc1O`, the signal enhancement is -14%.

For `CC(C)(C)c1cc(NC(=O)NN2CCOCC2)nn1-c1c(Cl)cc(Cl)cc1Cl`, the signal enhancement was -17.5%.

Consider `COc1cccc(C2Nc3cccc4cccc(c34)N2)c1`, for which the signal enhancement was -2.34%.

Consider `COc1cc(OC)c2ccc(=O)oc2c1C(CCN1CCN(c2ccccc2)CC1)c1ccc2c(c1)OCO2` (centres undefined), for which the signal enhancement is 6.23%.

In the case of `CC(C)COC(=O)n1c(=O)oc2ccc(S(=O)(=O)N3CCCCC3)cc21`, the signal enhancement is -7.89%.

Turning to `Cc1cc(SCC(=O)c2ccccc2)nc(SCC(=O)c2ccccc2)n1`, the signal enhancement was -22.4%.

For `COc1ccc(CS(=O)/C(Cl)=C(/Cl)C(=O)Nc2ccc(OC)nc2)cc1` (centres undefined), the signal enhancement was 53.8% (active).

Take `Clc1ccc(CSc2nnc3c(n2)[nH]c2ccccc23)cc1`: the signal enhancement is -10.6%.

As to `Cc1ccc2c(C)c(C(=O)N3CCC(N4CCC(C(=O)NC5CC5)CC4)CC3)oc2c1`, the signal enhancement was -9.89%.

Turning to `C/C(=N\NC(N)=S)c1cccnc1`, the signal enhancement was 54.3% (active).

For `Cc1cc(C)cc(OCC(=O)NNC(=O)c2cc3ccccc3oc2=O)c1`, the signal enhancement is 1.34%.

Take `COC(=O)N(NC(=O)C(O)(C(C)C)C(C)C)c1ccccc1`: the signal enhancement is -12.4%.

Take `Nc1nc(Sc2ncccc2[N+](=O)[O-])n[nH]1`: the signal enhancement was 1.65%.

On to `Brc1ccc2c(c1)[C@H]1OCC[C@H]1[C@@H](c1cccs1)N2`, for which the signal enhancement was -17.3%.

As for `Cc1nc(-c2ccccc2)sc1-c1nnc(C2CC2)o1`, the signal enhancement was -9.04%.

Consider `O=C(NCC1CCCO1)c1cc(-c2ccccc2)nc2ccccc12` (centres undefined), for which the signal enhancement is -4.98%.

In the case of `Cc1cc(C)cc(NS(=O)(=O)c2ccc(F)cc2)c1`, the signal enhancement is -8.71%.

Consider `CCC1(C)Cc2c(sc3nc(SC)[nH]c(=O)c23)CO1` (centres undefined), for which the signal enhancement is -9.94%.

Take `O=C(NNC(=S)Nc1ccc(F)cc1)[C@H]1C[C@@H]1c1ccccc1`: the signal enhancement is -1.61%.

For the compound `O=C(NC(=S)Nc1cccc2c(O)cccc12)c1cccc(Br)c1`, the signal enhancement is -0.26%.

Regarding `O=c1[nH]n(-c2cccc(Cl)c2)c2ncccc12`, the signal enhancement was -4.4%.

As for `CCN(CCO)C(=S)Nc1cc(C(=O)OC)ccc1C(=O)OC`, the signal enhancement is 3.69%.

Consider `CCc1cc2c(=O)c(-c3nc4ccccc4n3C)c(CCCC(=O)O)oc2cc1OC(=O)C(C)(C)C`, for which the signal enhancement was 32.3% (active).

With `CCOC(=O)CN(C(=O)COc1nc(C)cc(C)c1C#N)c1ccc(Cl)cc1`, the signal enhancement was -12.8%.

Turning to `Cc1cc(C)cc(OCC(=O)NNC(=O)CCN2C(=O)c3ccccc3C2=O)c1`, the signal enhancement is 31.1% (active).

Consider `Cc1ccc(Oc2nc(-c3ccccn3)nc3ccccc23)cc1`, for which the signal enhancement is -1.85%.

For the compound `O=S(=O)(Nc1ccc(OC(F)(F)F)cc1)c1cccc2nonc12`, the signal enhancement is 7.33%.

`Cc1cc(C)nc(S/C=C/C(=O)c2ccccc2)n1`: the signal enhancement was 45.8% (active).

`CSc1nnc(SCc2nc3sc(C(=O)O)c(C)c3c(=O)[nH]2)s1`: the signal enhancement was -16.2%.

Take `O=C(CCN1C(=O)c2ccccc2C1=O)NNC(=O)c1ccc(Cl)cc1Cl`: the signal enhancement is -8.02%.

With `O=C(CCCCCN1C(=O)c2cccc3cccc(c23)C1=O)NCc1ccco1`, the signal enhancement is -8.79%.

Take `Cn1c(=NC(=O)c2ccc3c(c2)OCCO3)sc2cc(S(C)(=O)=O)ccc21`: the signal enhancement was 37% (active).

Take `Cc1ccc(NC(=O)OCc2cncs2)cc1`: the signal enhancement was -21.3%.

Regarding `Nc1nc(NCC2CCCO2)nc(Nc2ccccc2F)c1[N+](=O)[O-]` (centres undefined), the signal enhancement is 1.79%.

As to `Cc1ccc(/C=C/C(=O)O)cc1S(=O)(=O)N1CCC(Cc2ccccc2)CC1`, the signal enhancement was -0.26%.

Consider `CCCSc1ncccc1C(=O)O`, for which the signal enhancement is -7.45%.

As for `CCS(=O)(=O)c1cc([N+](=O)[O-])c(Sc2ccccc2N)s1`, the signal enhancement is -43.9%.

As for `CCc1cc2c(=O)c(-c3ccc(F)cc3)c(C(F)(F)F)oc2cc1OCC(=O)O`, the signal enhancement was -6.75%.

Turning to `CCO[C@@H]1OC(C(=O)NC2CC2)=C[C@H](C)[C@H]1CCCO`, the signal enhancement is -12.6%.

Consider `Cc1cccc(N2CCN(Cc3nc(C4CC4)no3)CC2)n1`, for which the signal enhancement is 2.81%.

In the case of `CC(=O)c1ccc2c(c1)OCCOCCOc1ccc(C(C)=O)cc1OCCOCCO2`, the signal enhancement was -8.95%.

In the case of `CC(C)(C)CN1C(=O)C(=O)NC[C@H]1Cc1cccc2ccccc12`, the signal enhancement is -5.59%.

Consider `CCCN(CCC)c1ccc(C(O)c2nnc(-c3ccccc3)o2)cc1` (centres undefined), for which the signal enhancement was -18.3%.

In the case of `O=C(CCS(=O)(=O)c1ccccc1Cl)Nc1ccc(S(=O)(=O)Nc2ncccn2)cc1`, the signal enhancement is -14.3%.

As for `COc1cc(NC(=O)c2ccc(CNc3c(N4CCCC4)c(=O)c3=O)cc2)cc(OC)c1OC`, the signal enhancement was -5.93%.

Consider `S=c1[nH]nc(-c2cccs2)n1/N=C/c1cn(-c2ccccc2)nc1-c1ccc(Cl)cc1`, for which the signal enhancement is -7.25%.

Take `O=C(O)C#Cc1cccc2ccccc12`: the signal enhancement was -21.3%.

Consider `COc1ccc(OC)c(-n2c(-c3ccn[nH]3)n[nH]c2=S)c1`, for which the signal enhancement was -7.17%.

For `COc1ccc2c(CC(=O)OCC(=O)NC(N)=O)coc2c1`, the signal enhancement was 0.56%.

With `CSc1nnnn1-c1c(C)cc(C)cc1C`, the signal enhancement is -3.25%.

On to `N/C(=N\OC(=O)Nc1ccccc1)c1ccno1`, for which the signal enhancement was -4.12%.

In the case of `COc1cc(C=O)ccc1Oc1nnnn1-c1ccccc1`, the signal enhancement was -12.6%.

For `COc1ccc(CCNC(=O)C(=O)Nc2ccc3nc4n(c(=O)c3c2)CCCCC4)cc1OC`, the signal enhancement was 3.62%.
